According to article PMC9786734 (Biomedical Chromatography, 2022):

Legend:
[1] = Pilot pharmacokinetic and tissue distribution study in mice after oral EAI045; format: in vivo, mouse (FVB/NRj wild-type, female)
Method in brief: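 Five female FVB/NRj mice, 10–15 weeks old, fasted 3 h, then given one 20 mg/kg oral gavage dose. Vehicle: DMSO stock at 4 mg/ml, diluted with polysorbate 80–ethanol (1:1) and 5% glucose to 2 mg/ml. Tail-vein blood taken at 5, 15, 30 min, 1 and 2 h. At 4 h, cardiac puncture under isoflurane, then organs homogenised in 2% BSA. Cmax/Tmax observed; AUC0–t by trapezoidal rule; CL/F = dose/AUC0–t; mean ± SD.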

[2] = Stability in mouse plasma QC samples; format: in vitro ADME
Method in brief: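 Pooled female mouse lithium–heparin plasma QCs at high (1,500 ng/ml) and low (6 ng/ml) levels, as 10 µl portions (n = 4). Three conditions: room temperature for 5 and 24 h; three freeze–thaw cycles (1 h thaw at room temperature, 1 day at −30°C); and 1.5 months at −30°C. Quantified by LC–MS/MS after acetonitrile precipitation.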

[3] = Short-term stability in mouse tissue homogenates; format: in vitro ADME
Method in brief: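 Blank homogenate made by homogenising the whole organ in ice-cold 2% (w/v) BSA in water. Medium QC (100 ng/ml) prepared by diluting high-QC plasma into the homogenate. Held 5 h at room temperature (n = 4), then acetonitrile protein precipitation with internal standard and LC–MS/MS quantification. Peak-area ratios were read from a 1/x²-weighted calibration line.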

[4] = Stability of methanolic stock solutions; format: physicochemical; conditions: 1.5 months at −30°C, methanol
Method in brief: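 Single-analyte stocks (0.5 mg/ml in methanol, made from 300–500 µg of weighed solid) stored 1.5 months at −30°C, then reanalysed by LC–MS/MS.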

[5] = female, FVB/NRj, mouse, plasma, po, 20 mg/kg

- concentration at 4 h ([1]; female, FVB/NRj, mouse, brain, po, 20 mg/kg): 9.8 ng/g
- concentration at 4 h ([1]; female, FVB/NRj, mouse, kidney, po, 20 mg/kg): 30.8 ng/mL
- AUC(0-t) [1, 5]: 1870 ng·h/mL
- Cmax [1, 5]: 1520 ng/mL
- Tmax [1, 5]: 15 to 30 min
- half-life [1, 5]: 70.2 ± 12.6 min
- metabolite level compared with EAI045 (ratio) ([1]; pilot study, SIWC): ca. 5%
- metabolite level compared with EAI045 ([1]; pilot study, all matrices except SIWC): higher than 10%
- plasma concentration (chromatogram sample) ([1]; plasma sample from a single mouse, oral 20 mg/kg EAI045): 133 ng/mL
- time by which PIA was more abundant in plasma than the parent drug ([1]; plasma, oral 20 mg/kg EAI045, mice): ≤ 15 min
- absolute amount retrieved from SIWC ([1]; small intestine with contents, 4 h after oral 20 mg/kg EAI045, mice, data not shown): ~ 0.074 % of the EAI045 dose
- recovery at 1.5 months, 6 ng/ml [2]: 110 ± 9.6%
- recovery at 1.5 months, 1500 ng/ml [2]: 90.8 ± 2.4%
- recovery at 5 h, 6 ng/ml [2]: 93.3 ± 1.8%
- recovery at 5 h, 1500 ng/ml [2]: 102 ± 4.1%
- recovery at 24 h, 6 ng/ml [2]: 101 ± 8.3%
- recovery at 24 h, 1500 ng/ml [2]: 100 ± 6.2%
- recovery at 5 h, 100 ng/ml ([3]; SIWC homogenate): 104 ± 3.4%
- recovery at 5 h, 100 ng/ml ([3]; brain homogenate): 99.7 ± 5.1%
- recovery at 5 h, 100 ng/ml ([3]; kidney homogenate): 99.4 ± 2.4%
- recovery at 5 h, 100 ng/ml ([3]; liver homogenate): 114 ± 10.9%
- recovery at 5 h, 100 ng/ml ([3]; lung homogenate): 107 ± 2%
- recovery at 5 h, 100 ng/ml ([3]; spleen homogenate): 107 ± 7.6%
- recovery of methanolic stock solution [4]: 98.3%
Structure (SMILES): O=C(O)C(c1cc(F)ccc1O)N1Cc2ccccc2C1=O (stereo not drawn) [PIA, (5‐fluoro‐2‐hydroxyphenyl)(1‐oxo‐1,3‐dihydro‐2H‐isoindol‐2‐yl)acetic acid]
